According to ChEMBL document CHEMBL5620421, “2,6-Disubstituted 7-(naphthalen-2-ylmethyl)-7H-purines as a new class of potent antitubercular agents inhibiting DprE1” (Eur J Med Chem, 2023):

Legend:
Assay type in all cases: functional
Settings in all cases: time 14-21 day
[1] = test system: Mycobacterium tuberculosis; assay: (§1) Antimycobacterial activity against isoniazid/ethambutol/rifampin/streptomycin/amikacin/gentamicin/clofazimine/ofloxacin resistant MDR/XDR clinical isolate Mycobacterium tuberculosis PRAHA 131 assessed as inhibition of mycobacterial growth measured after 14 to 21 days of incubation by Sulas semisynthetic medium based assay
In short: (§2)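 Clinical MDR/XDR M. tuberculosis isolates were tested by the Sula's semisynthetic medium micromethod. Compounds in DMSO at 1000 to 0.5 μmol/L, in twofold-type steps. Incubation at 37 °C, read at 14 and 21 days. MIC99 is the lowest concentration inhibiting >99% of growth. Drug resistance or susceptibility of each isolate is to amikacin, clofazimine, gentamicin, ofloxacin, streptomycin and the others listed.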

[2] = test system: Mycobacterium tuberculosis; assay: as §1, with “4” for “131”; in short: as §2
[3] = test system: Mycobacterium tuberculosis; assay: as §1, with “7357/1998” for “PRAHA 131”; in short: as §2
[4] = test system: Mycobacterium tuberculosis; assay: as §1, with “9449/2007” for “PRAHA 131”; in short: as §2
[5] = test system: Mycobacterium tuberculosis; assay: as §1, with “8666/2010” for “PRAHA 131”; in short: as §2
[6] = test system: Mycobacterium tuberculosis; assay: as §1, with “234/2005” for “PRAHA 131”; in short: as §2
[7] = test system: Mycobacterium tuberculosis; assay: as §1, with “1” for “131”; in short: as §2

CN[C@@H]1[C@H](O[C@H]2[C@H](O[C@H]3[C@H](O)[C@@H](O)[C@H](N=C(N)N)[C@@H](O)[C@@H]3N=C(N)N)O[C@@H](C)[C@]2(O)C=O)O[C@@H](CO)[C@H](O)[C@H]1O [STREPTOMYCIN]
MIC99 [1]: > 32 µM | MIC99 [2]: > 32 µM | MIC99 [3]: > 32 µM | MIC99 [4]: > 32 µM | MIC99 [5]: > 32 µM

GENTAMICIN
MIC99 [1]: > 8 µM

NCC[C@H](O)C(=O)N[C@@H]1C[C@H](N)[C@@H](O[C@H]2O[C@H](CN)[C@@H](O)[C@H](O)[C@H]2O)[C@H](O)[C@H]1O[C@H]1O[C@H](CO)[C@@H](O)[C@H](N)[C@H]1O [AMIKACIN]
MIC99 [1]: > 32 µM

CC1COc2c(N3CCN(C)CC3)c(F)cc3c(=O)c(C(=O)O)cn1c23 (stereo not given) [OFLOXACIN]
MIC99 [2]: > 16 µM

CO[C@H]1/C=C/O[C@@]2(C)Oc3c(C)c(O)c4c(O)c(c(/C=N/N5CCN(C)CC5)c(O)c4c3C2=O)NC(=O)/C(C)=C\C=C\[C@H](C)[C@H](O)[C@@H](C)[C@@H](O)[C@@H](C)[C@H](OC(C)=O)[C@@H]1C [RIFAMPIN]
MIC99 [1]: > 8 µM | MIC99 [6]: > 8 µM | MIC99 [7]: > 8 µM | MIC99 [2]: > 8 µM | MIC99 [3]: > 8 µM | MIC99 [4]: > 8 µM | MIC99 [5]: > 8 µM
